Measured values published in paper PMC7722202 (Angewandte Chemie (International ed. in English), 2020).

Key:
[1] = Hydrodynamic diameter by dynamic light scattering; format: physicochemical; conditions: DLS; nanoparticles via photo-PISA at solids content of 15 wt.%
[2] = system: HeLa cells; format: cell-based, human
[3] = system: HeLa cells; experiment: Mitochondrial membrane potential with JC-1 probe, live-cell confocal microscopy; format: cell-based, human; conditions: 2 μM JC-1 probe, excitation 488 nm, NP5 after 30 min incubation
Summary of the method: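 Live HeLa cells were exposed to the test peptide materials for set times, then stained with 2 μM JC-1 followed by Hoechst 33342 before imaging. Confocal microscopy, both channels excited at 488 nm: monomer green at 510–550 nm, J-aggregate red at 585–649 nm; nuclei at ex 405/em 420–480 nm. Green and red fluorescence were compared. CCCP was run alongside.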

Substance	Dh (hydrodynamic diameter) [1] [nm]	cytotoxicity in HeLa cells [2]	red fluorescence of JC-1 J-aggregates (mitochondrial membrane potential) [3]
poly[(KLAAm10-co-DMA30)-b-(DAAm280-co-DMA120)] [NP3]	105	dose-dependent cytotoxicity	
poly[(KLAAm10-co-DMA10)-b-(DAAm280-co-DMA120)] [NP5]			almost no red emission
